Experimental data published in ChEMBL document CHEMBL1146071, “2,4-diaminopyrimidine derivatives as potent growth hormone secretagogue receptor antagonists” (J Med Chem, 2006).
One block for each molecule: values may come before it. The source made the active and inactive calls. No cut-off for these calls is given here.

Legend:
[1] = Cmax in Sprague-Dawley rat at 5 mg/kg, iv; assay type: ADME, organism-based; parameters: dose 5 mg/kg, route intravenous; details: in vivo
Method in brief: (§1)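 Rats dosed at 5 mg/kg: iv for AUC (µg·h/mL), clearance (L/h·kg) and Cmax (µg/mL); oral for bioavailability unless stated otherwise. Brain (µg/g) and plasma levels taken at 1 and 8 h. Mean of n = 3.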

[2] = target: T1, Growth hormone secretagogue receptor type 1 (Homo sapiens, UniProt Q92847); experiment: Antagonist activity at human GHS receptor by inhibition of ghrelin-induced intracellular calcium flux in CHOK cells; assay type: functional, cell-based
Method in brief: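 CHO-K cells stably expressing human GHS-R, grown in Ultra-CHO medium with 1% dialyzed FCS and 400 µg/mL G418, plated to confluency overnight. Loaded with Fluo-4 AM plus probenecid for 1-3 h in the dark at RT, then washed. On FLIPR (ex 488/em 520 nm), compound added first and read 3 min, then ghrelin added and read another 3 min. Duplicate or triplicate wells; sigmoidal fit for IC50.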

[3] = Plasma concentration in Sprague-Dawley rat at 5 mg/kg after 1 hr; assay type: ADME, organism-based; parameters: dose 5 mg/kg; method in brief: as §1
[4] = Concentration in Sprague-Dawley rat brain at 5 mg/kg after 1 hr; assay type: ADME, organism-based; parameters: dose 5 mg/kg; details: read-out: Ct; method in brief: as §1
[5] = Half life in Sprague-Dawley rat at 5 mg/kg; assay type: ADME, organism-based; parameters: dose 5 mg/kg; details: in vivo; method in brief: as §1
[6] = target: T1, Growth hormone secretagogue receptor type 1; experiment: Displacement of [125I]ghrelin from human GHS receptor expressed in CHOK cells; assay type: cell-based
Method in brief: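 Membranes from CHO-K cells expressing human ghrelin receptor, prepared by sonication and a 60000g spin. Filtered onto PEI-soaked GF/C, washed cold, scintillation counted; percent inhibition, sigmoidal fit for IC50.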

[7] = Plasma clearance in Sprague-Dawley rat at 5 mg/kg, iv; assay type: ADME, organism-based; parameters: dose 5 mg/kg, route intravenous; method in brief: as §1
[8] = Oral bioavailability in Sprague-Dawley rat at 5 mg/kg; assay type: ADME, organism-based; details: in vivo; method in brief: as §1
[9] = (§2) AUC in Sprague-Dawley rat at 5 mg/kg, iv; assay type: ADME, organism-based, Plasma; parameters: dose 5 mg/kg, route intravenous; details: Sprague-Dawley, plasma; method in brief: as §1
[10] = Concentration in Sprague-Dawley rat brain at 5 mg/kg after 8 hrs; assay type: ADME, organism-based; parameters: dose 5 mg/kg; details: read-out: Ct; method in brief: as §1
[11] = Plasma concentration in Sprague-Dawley rat at 5 mg/kg after 8 hrs; assay type: ADME, organism-based; parameters: dose 5 mg/kg; method in brief: as §1
[12] = test system: Rattus norvegicus; experiment: Reduction in cumulative food intake in free-fed Sprague-Dawley rat at 30 mg/kg, ip after 1 hr; assay type: functional, organism-based; parameters: dose 30 mg/kg
Method in brief: (§3)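 Single ip dose of 10 or 30 mg/kg to free-fed or 16 h (overnight) fasted Sprague-Dawley rats. Cumulative food intake recorded at 1 and 24 h after dosing. n = 10/group, mean ± SEM; ANOVA with post hoc Dunnett.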

[13] = test system: Rattus norvegicus; experiment: Bioavailability in Sprague-Dawley rat at 5 mg/kg, ip; assay type: ADME, organism-based; details: in vivo
[14] = target: Cannabinoid receptor 1 (Homo sapiens) (UniProt P21554); experiment: Inhibition of CB1 receptor at 10 uM
[15] = test system: Rattus norvegicus; experiment: AUC in Sprague-Dawley rat at 5 mg/kg, ip; assay type: ADME, organism-based, Plasma; parameters: dose 5 mg/kg, route intraperitoneal; details: in vivo
[16] = Cmax in Sprague-Dawley rat at 5 mg/kg, ip; assay type: ADME, organism-based; parameters: dose 5 mg/kg, route intraperitoneal; details: in vivo
[17] = test system: Rattus norvegicus; experiment: Reduction in cumulative food intake in free-fed Sprague-Dawley rat at 30 mg/kg, ip after 24 hrs; assay type: functional; parameters: scale not given: the % may be the effect or the level left; details: route intraperitoneal; method in brief: as §3
[18] = Half life in Sprague-Dawley rat at 5 mg/kg, ip; assay type: ADME, organism-based; parameters: dose 5 mg/kg, route intraperitoneal; details: in vivo
[19] = Inhibition of histamine receptor
[20] = target: T2, 5-hydroxytryptamine receptor 2C (Homo sapiens, UniProt P28335); experiment: Inhibition of 5HT2C receptor
T2 sequence (P28335 whole entry): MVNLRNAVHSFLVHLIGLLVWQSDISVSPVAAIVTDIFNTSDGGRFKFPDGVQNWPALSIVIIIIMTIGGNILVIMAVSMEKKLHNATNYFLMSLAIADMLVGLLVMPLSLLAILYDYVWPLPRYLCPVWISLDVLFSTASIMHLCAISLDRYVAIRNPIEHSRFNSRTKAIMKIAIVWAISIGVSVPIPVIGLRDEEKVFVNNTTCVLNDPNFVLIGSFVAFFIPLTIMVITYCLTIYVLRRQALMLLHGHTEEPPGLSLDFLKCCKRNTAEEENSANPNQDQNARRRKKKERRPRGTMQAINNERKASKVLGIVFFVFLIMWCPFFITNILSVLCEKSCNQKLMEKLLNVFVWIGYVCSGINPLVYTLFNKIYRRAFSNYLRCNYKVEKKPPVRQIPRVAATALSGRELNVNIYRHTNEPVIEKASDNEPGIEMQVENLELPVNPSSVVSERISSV

[21] = Plasma concentration in Sprague-Dawley rat at 30 mg/kg, ip after 1 hr; assay type: ADME, organism-based; parameters: dose 30 mg/kg, route intraperitoneal
Method in brief: (§4)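 Rats given 30 mg/kg ip. Brain (µg/g) and plasma levels measured at 1 and 8 h after dosing.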

[22] = target: Melanin-concentrating hormone receptor (Homo sapiens, UniProt Q969V1+Q99705); experiment: Activity against MCH receptor in an intracellular calcium flux assay; assay type: functional, cell-based
[23] = target: Muscarinic acetylcholine receptor; experiment: Inhibition of muscarinic receptor; assay type: protein assay
[24] = test system: Rattus norvegicus; experiment: Reduction in cumulative food intake in fasted Sprague-Dawley rat at 10 mg/kg, ip after 24 hrs; assay type: functional, organism-based; parameters: dose 10 mg/kg; method in brief: as §3
[25] = Inhibition of adrenergic receptor
[26] = test system: Rattus norvegicus; experiment: Reduction in cumulative food intake in free-fed Sprague-Dawley rat at 10 mg/kg, ip after 1 hr; assay type: functional, organism-based; parameters: dose 10 mg/kg; method in brief: as §3
[27] = test system: Rattus norvegicus; experiment: Reduction in cumulative food intake in free-fed Sprague-Dawley rat at 10 mg/kg, ip after 24 hrs; assay type: functional, organism-based; parameters: dose 10 mg/kg; method in brief: as §3
[28] = Concentration in Sprague-Dawley rat brain at 30 mg/kg, ip after 8 hrs; assay type: ADME, organism-based; parameters: dose 30 mg/kg, route intraperitoneal; details: read-out: Ct; method in brief: as §4
[29] = target: Nociceptin/orphanin FQ receptor, ORL1 (Homo sapiens) (UniProt P41146); experiment: Inhibition of opioid like-1 receptor
[30] = target: Dopamine receptor; experiment: Inhibition of dopaminergic receptor; assay type: protein assay
[31] = test system: Rattus norvegicus; experiment: Reduction in cumulative food intake in fasted Sprague-Dawley rat at 30 mg/kg, ip after 24 hrs; assay type: functional; parameters: scale not given: the % may be the effect or the level left; details: route intraperitoneal; method in brief: as §3
[32] = test system: Rattus norvegicus; experiment: Decrease in body weight in Sprague-Dawley rat at 30 mg/kg, ip after 24 hrs; assay type: functional, organism-based; parameters: dose 30 mg/kg
Method in brief: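 Free-fed Sprague-Dawley rats given a single ip dose (10 or 30 mg/kg); body weight taken 24 h after dosing. n = 10/group, mean ± SEM; ANOVA with post hoc Dunnett.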

[33] = Plasma concentration in Sprague-Dawley rat at 30 mg/kg, ip after 8 hrs; assay type: ADME, organism-based; parameters: dose 30 mg/kg, route intraperitoneal; method in brief: as §4
[34] = Plasma clearance in Sprague-Dawley rat at 5 mg/kg, iv
[35] = Concentration in Sprague-Dawley rat brain at 30 mg/kg, ip after 1 hr; assay type: ADME, organism-based; parameters: dose 30 mg/kg, route intraperitoneal; details: read-out: Ct; method in brief: as §4
[36] = test system: Rattus norvegicus; experiment: as §2; assay type: ADME, organism-based, Plasma; parameters: dose 5 mg/kg, route intravenous; details: in vivo; method in brief: as §1

T1 sequence (Q92847 whole entry): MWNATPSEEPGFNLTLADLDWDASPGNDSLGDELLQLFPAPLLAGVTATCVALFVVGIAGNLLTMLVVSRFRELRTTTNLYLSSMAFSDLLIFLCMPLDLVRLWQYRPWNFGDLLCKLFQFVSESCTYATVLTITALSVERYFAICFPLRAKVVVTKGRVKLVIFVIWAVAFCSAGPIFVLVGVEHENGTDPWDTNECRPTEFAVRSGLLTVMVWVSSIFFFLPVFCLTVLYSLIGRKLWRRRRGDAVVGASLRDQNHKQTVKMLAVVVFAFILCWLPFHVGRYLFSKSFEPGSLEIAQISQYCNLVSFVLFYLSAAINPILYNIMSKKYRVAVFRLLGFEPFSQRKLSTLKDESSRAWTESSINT
Chain of Cannabinoid receptor 1 (Homo sapiens) (P21554 whole entry): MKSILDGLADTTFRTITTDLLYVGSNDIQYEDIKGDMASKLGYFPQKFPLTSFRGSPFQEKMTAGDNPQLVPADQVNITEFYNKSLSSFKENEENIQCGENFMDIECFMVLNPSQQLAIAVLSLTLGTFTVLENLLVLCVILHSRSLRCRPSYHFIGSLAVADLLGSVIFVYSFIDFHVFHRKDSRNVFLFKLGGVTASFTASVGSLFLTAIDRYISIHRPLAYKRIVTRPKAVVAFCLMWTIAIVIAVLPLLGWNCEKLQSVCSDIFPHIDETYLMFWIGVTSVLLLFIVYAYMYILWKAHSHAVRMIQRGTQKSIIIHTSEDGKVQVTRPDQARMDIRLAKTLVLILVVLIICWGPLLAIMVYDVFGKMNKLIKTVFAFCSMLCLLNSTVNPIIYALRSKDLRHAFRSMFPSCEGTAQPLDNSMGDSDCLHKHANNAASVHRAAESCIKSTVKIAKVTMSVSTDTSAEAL
Chain of Nociceptin/orphanin FQ receptor, ORL1 (Homo sapiens) (P41146 whole entry, looked up): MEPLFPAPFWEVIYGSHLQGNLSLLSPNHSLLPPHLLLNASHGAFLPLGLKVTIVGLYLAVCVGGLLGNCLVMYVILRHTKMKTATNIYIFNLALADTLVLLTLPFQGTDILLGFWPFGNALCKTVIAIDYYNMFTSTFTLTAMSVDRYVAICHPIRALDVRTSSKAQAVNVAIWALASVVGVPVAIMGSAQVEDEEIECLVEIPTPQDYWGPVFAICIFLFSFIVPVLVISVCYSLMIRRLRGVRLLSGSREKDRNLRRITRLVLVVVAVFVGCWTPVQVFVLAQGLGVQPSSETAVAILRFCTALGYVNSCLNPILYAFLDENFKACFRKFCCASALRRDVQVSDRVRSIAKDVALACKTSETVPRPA

Structure (SMILES): CC(=O)c1ccc(CNc2ccc(-c3c(N)nc(N)nc3COCc3ccccc3)cc2)cc1
- IC50 [2]: 10 nM
- IC50 [6]: 1.2 nM

Structure (SMILES): Nc1nc(N)c(-c2ccc(NCc3ccncc3)cc2)c(COCc2ccccc2)n1
- IC50 [2]: 86 nM
- IC50 [6]: 21 nM

Structure (SMILES): CCc1nc(N)nc(N)c1-c1ccc(NCc2csc(Cl)c2)cc1
- IC50 [2]: 790 nM
- IC50 [6]: 290 nM

Structure (SMILES): Nc1nc(N)c(-c2ccc(NCc3ccc(Cl)cc3)cc2)c(COCc2ccccc2)n1
- Activity [12]: Dose-dependent effect
- F [13]: 68%
- inhibition [14]: -1%
- AUC [15]: 1140 ng·h/mL
- Cmax [16]: 260 ng/mL
- Cmax [1]: 54 ng/mL
- Activity [17]: 29%
- half-life [18]: 3.9 h
- IC50 [2]: 180 nM
- concentration at 1 h [3]: 350 ng/mL
- IC50 [19]: > 33000 nM
- IC50 [20]: > 33000 nM
- concentration at 1 h [21]: 500 ng/mL
- concentration at 1 h [4]: 1070 ng/g
- IC50 [22]: > 10000 nM
- IC50 [23]: > 5500 nM
- Activity [24]: Dose-dependent effect
- IC50 [6]: 19 nM
- IC50 [25]: > 33000 nM
- Activity [26]: Dose-dependent effect
- Activity [27]: Dose-dependent effect
- concentration at 8 h [28]: 140 ng/g
- concentration at 8 h [10]: 50 ng/g
- concentration at 8 h [11]: 30 ng/mL
- IC50 [29]: > 33000 nM
- IC50 [30]: > 33000 nM
- Activity [31]: 24%
- Activity [32]: Active
- concentration at 8 h [33]: 190 ng/mL
- bioavailability [8]: 5.5%
- clearance [34]: 36.7 mL/min/kg
- concentration at 1 h [35]: 330 ng/g
- AUC [36]: 120 ng·h/mL

Structure (SMILES): CCc1nc(N)nc(N)c1-c1ccc(CNc2ccc([N+](=O)[O-])cc2)cc1
- IC50 [2]: 190 nM
- IC50 [6]: 9.2 nM

Structure (SMILES): COc1ccc(CNc2ccc(-c3c(N)nc(N)nc3COCc3ccccc3)cc2)cc1
- IC50 [2]: 90 nM
- IC50 [6]: 7.7 nM

Structure (SMILES): N#Cc1ccc(CNc2ccc(-c3c(N)nc(N)nc3COCc3ccccc3)cc2)cc1
- IC50 [2]: 19 nM
- IC50 [6]: 2.8 nM

Continued by falling IC50 [2], values first:

- Cmax [1]: 170 ng/mL
- IC50 [2]: 1380 nM
- concentration at 1 h [3]: 250 ng/mL
- concentration at 1 h [4]: 2740 ng/g
- half-life [5]: 5.2 h
- IC50 [6]: 310 nM
- concentration at 8 h [10]: 600 ng/g
- clearance [7]: 30 mL/min/kg
- concentration at 8 h [11]: 110 ng/mL
- bioavailability [8]: 76%
- AUC [9]: 2200 ng·h/mL
Structure (SMILES): CCc1nc(N)nc(N)c1-c1ccc(NCc2ccc(Cl)cc2)cc1

- IC50 [2]: 700 nM
- IC50 [6]: 67 nM
Structure (SMILES): CC(C)(C)CNc1ccc(-c2c(N)nc(N)nc2COCc2ccccc2)cc1

- IC50 [2]: 690 nM
- IC50 [6]: 21 nM
Structure (SMILES): CCc1nc(N)nc(N)c1-c1ccc(NCc2cc(F)c(S(=O)(=O)C(F)(F)F)c(F)c2)cc1

- IC50 [2]: 220 nM
- IC50 [6]: 110 nM
Structure (SMILES): CCc1nc(N)nc(N)c1-c1ccc(NCc2ccnc(Cl)c2)cc1

- Cmax [1]: 140 ng/mL
- IC50 [2]: 110 nM
- concentration at 1 h [3]: 120 ng/mL
- concentration at 1 h [4]: 420 ng/g
- half-life [5]: 2.4 h
- IC50 [6]: 57 nM
- clearance [7]: 61.7 mL/min/kg
- bioavailability [8]: 51%
- AUC [9]: 680 ng·h/mL
Structure (SMILES): CCc1nc(N)nc(N)c1-c1ccc(NCc2ccc(C(C)=O)cc2)cc1

- IC50 [2]: 48 nM
- IC50 [6]: 6.9 nM
Structure (SMILES): CS(=O)(=O)c1ccc(COc2ccc(-c3c(N)nc(N)nc3COCc3ccccc3)cc2)cc1

- IC50 [2]: 16 nM
- IC50 [6]: 0.8 nM
Structure (SMILES): Nc1nc(N)c(-c2ccc(CNc3ccc([N+](=O)[O-])cc3)cc2)c(COCc2ccccc2)n1

- Cmax [1]: 160 ng/mL
- IC50 [2]: 11 nM
- concentration at 1 h [3]: 1040 ng/mL
- concentration at 1 h [4]: 30 ng/g
- half-life [5]: 8.7 h
- IC50 [6]: 4.2 nM
- clearance [7]: 26.7 mL/min/kg
- bioavailability [8]: 78%
- AUC [9]: 2700 ng·h/mL
Structure (SMILES): CCc1nc(N)nc(N)c1-c1ccc(NCc2ccc(S(C)(=O)=O)cc2)c(Cl)c1

- IC50 [2]: 5.8 nM
- IC50 [6]: 0.2 nM
Structure (SMILES): Nc1nc(N)c(-c2ccc(NCc3ccc([N+](=O)[O-])cc3)cc2)c(COCc2ccccc2)n1

- IC50 [2]: 3.6 nM
- IC50 [6]: 1.5 nM
Structure (SMILES): Nc1nc(N)c(-c2ccc(NCc3ccnc(Cl)c3)cc2)c(COCc2ccccc2)n1
